Reference: ChEMBL document CHEMBL1759987, “2-Acylamino-5-chlorobenzophenones with enhanced selectivity towards malaria parasites” (Eur J Med Chem, 2011)

How the values were obtained:
[1] = Selectivity index, CC50 for HeLa cells to IC50 for Plasmodium falciparum; type: functional
Plasmodium falciparum = assay: Antiplasmodial activity against multidrug- resistant Plasmodium falciparum Dd2 assessed as inhibition of [3H]hypoxanthine incorporation after 72 hrs; type: functional, organism-based
How it was run: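 Dd2 parasites kept in continuous culture and sorbitol-synchronized, then exposed to a range of concentrations for 72 h. Growth read by [3H]-hypoxanthine incorporation and converted to percent inhibition. IC50 taken from sigmoidal dose-response curves fitted with a Hill function. At least three independent repeats, reported as mean ± SEM.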

[2] = Cytotoxicity in human HeLa cells assessed as cell viability after 72 hrs; type: cell-based
How it was run: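 HeLa cells grown in RPMI 1640 with 10% heat-inactivated FBS and gentamicin at 37 °C. About 10,000 cells seeded per well, preincubated 48 h without compound. DMSO stocks (10 mg/ml) diluted 1:200 in medium and added, then 72 h at 37 °C, 5% CO2. Cells fixed with glutaraldehyde, stained with 0.05% methylene blue, eluted with 0.33 M HCl, OD read at 660 nm.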

In the case of `Cl.NC(C(=O)Nc1ccc(Cl)cc1C(=O)c1ccccc1)c1ccccc1` (racemic), the “Ratio CC50/IC50” value [1] is reported as 6, the IC50 (Plasmodium falciparum) is reported as 6.71 µM and the CC50 at 72 h [2] is reported as 37 µM.

In the case of `O=C(c1ccccc1)c1cc(Cl)ccc1NC(=O)C(c1cccc2ccccc12)N1CCN(CCO)CC1` (racemic), the “Ratio CC50/IC50” value [1] is reported as 18, the IC50 (Plasmodium falciparum) is reported as 0.95 µM and the CC50 at 72 h [2] is reported as 17 µM.

With `O=C(c1ccccc1)c1cc(Cl)ccc1NC(=O)C(c1ccccc1)N1CCN(Cc2ccccc2)CC1` (racemic) the “Ratio CC50/IC50” value [1] was 6, the IC50 (Plasmodium falciparum) was over 20 µM and the CC50 at 72 h [2] was over 118 µM.

In the case of `CC(C)(C)OC(=O)N1CCN(C(C(=O)Nc2ccc(Cl)cc2C(=O)c2ccccc2)c2ccccc2)CC1` (centres undefined), the “Ratio CC50/IC50” value [1] is reported as 11, the IC50 (Plasmodium falciparum) is reported as 8.21 µM and the CC50 at 72 h [2] is reported as over 94 µM.

In the case of `O=C(c1ccccc1)c1cc(Cl)ccc1NC(=O)C(c1ccccc1)N1CCOCC1` (racemic), the “Ratio CC50/IC50” value [1] is reported as 6, the IC50 (Plasmodium falciparum) is reported as 6.72 µM and the CC50 at 72 h [2] is reported as 39 µM.

In the case of `O=C(c1ccccc1)c1cc(Cl)ccc1NC(=O)C(c1ccccc1)N1CCN(c2ccc([N+](=O)[O-])cc2)CC1` (racemic), the “Ratio CC50/IC50” value [1] is reported as 5, the IC50 (Plasmodium falciparum) is reported as over 20 µM and the CC50 at 72 h [2] is reported as over 90 µM.

In the case of `O=C1CCN(C(C(=O)Nc2ccc(Cl)cc2C(=O)c2ccccc2)c2ccccc2)CC1` (racemic), the “Ratio CC50/IC50” value [1] is reported as 4, the IC50 (Plasmodium falciparum) is reported as 7.43 µM and the CC50 at 72 h [2] is reported as 27 µM.

For `O=C(c1ccccc1)c1cc(Cl)ccc1NC(=O)C(c1ccccc1)N1CCSCC1` (racemic), the “Ratio CC50/IC50” value [1] was 10, the IC50 (Plasmodium falciparum) was 11.5 µM and the CC50 at 72 h [2] was over 111 µM.

For `CCCN1CCN(C(C(=O)Nc2ccc(Cl)cc2C(=O)c2ccccc2)c2ccccc2)CC1` (racemic), the “Ratio CC50/IC50” value [1] was 6, the IC50 (Plasmodium falciparum) was 6.23 µM and the CC50 at 72 h [2] was 38 µM.

With `Cl.NC(Cc1ccccc1)C(=O)Nc1ccc(Cl)cc1C(=O)c1ccccc1` (racemic) the “Ratio CC50/IC50” value [1] was 3, the IC50 (Plasmodium falciparum) was 14.1 µM and the CC50 at 72 h [2] was 38 µM.

In the case of `Cl.N[C@H](C(=O)Nc1ccc(Cl)cc1C(=O)c1ccccc1)c1ccccc1`, the “Ratio CC50/IC50” value [1] is reported as 3, the IC50 (Plasmodium falciparum) is reported as over 16 µM and the CC50 at 72 h [2] is reported as 43 µM.

In the case of `O=C(c1ccccc1)c1cc(Cl)ccc1NC(=O)C(c1ccc2ccccc2c1)N1CCN(CCO)CC1` (racemic), the “Ratio CC50/IC50” value [1] is reported as 94, the IC50 (Plasmodium falciparum) is reported as 0.18 µM and the CC50 at 72 h [2] is reported as 17 µM.

In the case of `Cl.N[C@@H](C(=O)Nc1ccc(Cl)cc1C(=O)c1ccccc1)c1ccccc1`, the “Ratio CC50/IC50” value [1] is reported as 1, the IC50 (Plasmodium falciparum) is reported as 9.25 µM and the CC50 at 72 h [2] is reported as 12 µM.

In the case of `O=C(c1ccccc1)c1cc(Cl)ccc1NC(=O)C(c1ccccc1)N1CCN(CCO)CC1` (racemic), the “Ratio CC50/IC50” value [1] is reported as 150, the IC50 (Plasmodium falciparum) is reported as 0.33 µM and the CC50 at 72 h [2] is reported as 49 µM.

With `O=C(c1ccccc1)c1cc(Cl)ccc1NC(=O)C(c1ccccc1)N1CCC(CCO)CC1` (racemic) the “Ratio CC50/IC50” value [1] was 1, the IC50 (Plasmodium falciparum) was 15 µM and the CC50 at 72 h [2] was 19 µM.

In the case of `O=C(c1ccccc1)c1cc(Cl)ccc1NC(=O)C(c1ccccc1)N1CC[S+]([O-])CC1` (racemic), the “Ratio CC50/IC50” value [1] is reported as 8, the IC50 (Plasmodium falciparum) is reported as 9.02 µM and the CC50 at 72 h [2] is reported as 71 µM.

For `CN1CCN(C(=O)NC(C(=O)Nc2ccc(Cl)cc2C(=O)c2ccccc2)c2ccccc2)CC1` (single isomer, unassigned), the “Ratio CC50/IC50” value [1] was 17, the IC50 (Plasmodium falciparum) was 4.21 µM and the CC50 at 72 h [2] was 72 µM.

For `CCOC(=O)N1CCN(C(C(=O)Nc2ccc(Cl)cc2C(=O)c2ccccc2)c2ccccc2)CC1` (racemic), the “Ratio CC50/IC50” value [1] was 15, the IC50 (Plasmodium falciparum) was 4.26 µM and the CC50 at 72 h [2] was 64 µM.

In the case of `CN1CCN(C(=O)N[C@@H](C(=O)Nc2ccc(Cl)cc2C(=O)c2ccccc2)c2ccccc2)CC1`, the “Ratio CC50/IC50” value [1] is reported as 45, the IC50 (Plasmodium falciparum) is reported as 1.35 µM and the CC50 at 72 h [2] is reported as 60 µM.

With `CN(C)CCN1CCN(C(C(=O)Nc2ccc(Cl)cc2C(=O)c2ccccc2)c2ccccc2)CC1` (racemic) the “Ratio CC50/IC50” value [1] was 15, the IC50 (Plasmodium falciparum) was 2.56 µM and the CC50 at 72 h [2] was 39 µM.

For `CC(C)(C)OC(=O)N[C@@H](C(=O)Nc1ccc(Cl)cc1C(=O)c1ccccc1)c1ccccc1`, the “Ratio CC50/IC50” value [1] was 17, the IC50 (Plasmodium falciparum) was 6.18 µM and the CC50 at 72 h [2] was over 108 µM.

For `CCN1CCN(C(C(=O)Nc2ccc(Cl)cc2C(=O)c2ccccc2)c2ccccc2)CC1` (racemic), the “Ratio CC50/IC50” value [1] was 21, the IC50 (Plasmodium falciparum) was 3.62 µM and the CC50 at 72 h [2] was 76 µM.

With `CC(C)NC(=O)CN1CCN(C(C(=O)Nc2ccc(Cl)cc2C(=O)c2ccccc2)c2ccccc2)CC1` (racemic) the “Ratio CC50/IC50” value [1] was 41, the IC50 (Plasmodium falciparum) was 0.98 µM and the CC50 at 72 h [2] was 40 µM.

For `O=C(c1ccccc1)c1cc(Cl)ccc1NC(=O)C(c1ccc(C(F)(F)F)cc1)N1CCN(CCO)CC1` (racemic), the “Ratio CC50/IC50” value [1] was 28, the IC50 (Plasmodium falciparum) was 0.6 µM and the CC50 at 72 h [2] was 17 µM.

For `O=CN1CCN(C(C(=O)Nc2ccc(Cl)cc2C(=O)c2ccccc2)c2ccccc2)CC1` (racemic), the “Ratio CC50/IC50” value [1] was 13, the IC50 (Plasmodium falciparum) was 3.77 µM and the CC50 at 72 h [2] was 50 µM.

In the case of `O=C(c1ccccc1)c1cc(Cl)ccc1NC(=O)C(c1ccc(-c2ccccc2)cc1)N1CCN(CCO)CC1` (racemic), the “Ratio CC50/IC50” value [1] is reported as 59, the IC50 (Plasmodium falciparum) is reported as 0.28 µM and the CC50 at 72 h [2] is reported as 16 µM.

With `CC(C)(C)OC(=O)N[C@H](C(=O)Nc1ccc(Cl)cc1C(=O)c1ccccc1)c1ccccc1` the “Ratio CC50/IC50” value [1] was 13, the IC50 (Plasmodium falciparum) was 8.47 µM and the CC50 at 72 h [2] was over 108 µM.

In the case of `O=C(c1ccccc1)c1cc(Cl)ccc1NC(=O)C(c1ccccc1)n1ccnc1` (racemic), the “Ratio CC50/IC50” value [1] is reported as 12, the IC50 (Plasmodium falciparum) is reported as 4.51 µM and the CC50 at 72 h [2] is reported as 55 µM.

In the case of `COC(=O)CN1CCN(C(C(=O)Nc2ccc(Cl)cc2C(=O)c2ccccc2)c2ccccc2)CC1` (racemic), the “Ratio CC50/IC50” value [1] is reported as 33, the IC50 (Plasmodium falciparum) is reported as over 3 µM and the CC50 at 72 h [2] is reported as over 99 µM.

With `O=C(O)CN1CCN(C(C(=O)Nc2ccc(Cl)cc2C(=O)c2ccccc2)c2ccccc2)CC1` (racemic) the “Ratio CC50/IC50” value [1] was 34, the IC50 (Plasmodium falciparum) was over 3 µM and the CC50 at 72 h [2] was over 102 µM.

For `O=C(c1ccccc1)c1cc(Cl)ccc1NC(=O)C(c1ccc(F)cc1)N1CCN(CCO)CC1` (racemic), the “Ratio CC50/IC50” value [1] was 45, the IC50 (Plasmodium falciparum) was 0.84 µM and the CC50 at 72 h [2] was 38 µM.

In the case of `CN1CCN(C(C(=O)Nc2ccc(Cl)cc2C(=O)c2ccccc2)c2ccccc2)CC1` (racemic), the “Ratio CC50/IC50” value [1] is reported as 18, the IC50 (Plasmodium falciparum) is reported as 3.54 µM and the CC50 at 72 h [2] is reported as 63 µM.

In the case of `O=C(c1ccccc1)c1cc(Cl)ccc1NC(=O)C(c1ccccc1)N1CCN(c2ccccc2)CC1` (racemic), the “Ratio CC50/IC50” value [1] is reported as 5, the IC50 (Plasmodium falciparum) is reported as over 20 µM and the CC50 at 72 h [2] is reported as over 98 µM.

In the case of `NC(=O)CN1CCN(C(C(=O)Nc2ccc(Cl)cc2C(=O)c2ccccc2)c2ccccc2)CC1` (racemic), the “Ratio CC50/IC50” value [1] is reported as 22, the IC50 (Plasmodium falciparum) is reported as 3.32 µM and the CC50 at 72 h [2] is reported as 65 µM.

Work on `NC(CO)C(=O)Nc1ccc(Cl)cc1C(=O)c1ccccc1` (racemic) yielded an IC50 (Plasmodium falciparum) of over 20 µM.

With `O=C(c1ccccc1)c1cc(Cl)ccc1NC(=O)C(c1ccccc1)N1CCCCC1` (racemic) the “Ratio CC50/IC50” value [1] was 6, the IC50 (Plasmodium falciparum) was 10.2 µM and the CC50 at 72 h [2] was 63 µM.

With `O=C(c1ccccc1)c1cc(Cl)ccc1NC(=O)C(c1ccc(Br)cc1)N1CCN(CCO)CC1` (racemic) the “Ratio CC50/IC50” value [1] was 31, the IC50 (Plasmodium falciparum) was 0.56 µM and the CC50 at 72 h [2] was 17 µM.
